Measured values from ChEMBL document CHEMBL1154507, “Synthesis and characterization of Deltalac-acetogenins that potently inhibit mitochondrial complex I” (Bioorg Med Chem, 2009).
pIC50: −log10 of the molar value. Activity calls are given as the source filed them. No cut-off for these calls is given here.

Legend:
[1] = Inhibition of Electron transport protein complex 1 in bovine heart submitochondrial particles assessed as NADH ubiquinone oxidoreductase oxidase activity by spectrophotometric analysis in presence of exogenous ubiquinone 1; design: species or system Bos taurus
Procedure, shortened: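 Activated beef-heart inverted SMP were pre-equilibrated with inhibitor 5 min, then NADH was added at 30 °C. Medium: 0.25 M sucrose, 1 mM MgCl2, 2 mM KCN, antimycin A, ubiquinone Q1, 50 mM phosphate pH 7.4. Rate was followed at 340 nm, DMSO ≤2%. IC50 is half-maximal inhibition of control; mean ± SD of three independent experiments.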

[2] = Inhibition of Electron transport protein complex 1 in bovine heart submitochondrial particles assessed as NADH oxidase activity by spectrophotometric analysis; design: species or system Bos taurus
Procedure, shortened: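 Beef-heart inverted SMP (stored at −80 °C in 0.25 M sucrose, 10 mM Tris-HCl pH 7.4) diluted to 0.5 mg/mL and NADH-activated. Inhibitor pre-equilibrated with SMP 5 min in 50 mM Hepes pH 7.5, 5 mM MgCl2. NADH started the reaction. Initial linear rates were read at 340 nm, 30 °C, with DMSO ≤2%. IC50 is half-maximal inhibition of control; mean ± SD, three independent experiments.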

Bos taurus [3] = species: Bos taurus; experiment: Inhibition of Electron transport protein complex 1 in bovine heart submitochondrial particles assessed as residual NADH ubiquinone oxidoreductase oxidase activity at 1 uM by spectrophotometric analysis in presence of exogenous ubiquinone 1
M059J [4] = experiment: Cytotoxicity against human M059J ATCC CRL2366 cells by SRB assay; assay type: functional, cell-based
A549 [5] = experiment: Cytotoxicity against human A549 cells by SRB assay; assay type: functional, cell-based
[6] = Cytotoxicity against human MCF10A cells by MTT assay; assay type: cell-based; conditions: MCF-10A
[7] = Cytotoxicity against human MCF10A cells by SRB assay; assay type: cell-based; conditions: mcf-10a
3LL = experiment: Cytotoxicity against mouse 3LL cells by SRB assay; assay type: functional, cell-based
Bos taurus [8] = species: Bos taurus; experiment: Inhibition of Electron transport protein complex 1 in bovine heart submitochondrial particles assessed as residual NADH oxidase activity at 1 uM by spectrophotometric analysis
MCF7 [9] = experiment: Cytotoxicity against human MCF7 cells by MTT assay; assay type: functional, cell-based
[10] = Cytotoxicity against mouse 3LL cells by MTT assay; assay type: functional, cell-based
A549 [11] = experiment: Cytotoxicity against human A549 cells by MTT assay; assay type: functional, cell-based
M059J [12] = experiment: Cytotoxicity against human M059J ATCC CRL2366 cells by MTT assay; assay type: functional, cell-based
ATCC CRL2365 = experiment: Cytotoxicity against human M059K ATCC CRL2365 cells by SRB assay; assay type: functional, cell-based
[13] = Cytotoxicity against human M059K ATCC CRL2365 cells by MTT assay; assay type: functional, cell-based
MCF7 [14] = experiment: Cytotoxicity against human MCF7 cells by SRB assay; assay type: functional, cell-based
MCF7 [15] = experiment: Induction of shift to glycolysis in human MCF7 cells assessed as lactate production at 0.38 uM after 3 hrs; assay type: functional
MCF7 [16] = experiment: Induction of shift to glycolysis in human MCF7 cells assessed as lactate production at 6.6 uM after 3 hrs; assay type: functional
MCF7 [17] = experiment: Induction of shift to glycolysis in human MCF7 cells assessed as lactate production at 0.44 uM after 3 hrs; assay type: functional
MCF7 [18] = experiment: Induction of shift to glycolysis in human MCF7 cells assessed as lactate production at 18.2 uM after 3 hrs; assay type: functional
MCF7 [19] = experiment: Induction of shift to glycolysis in human MCF7 cells assessed as lactate production at < 0.15 uM after 3 hrs; assay type: functional

Compound | pIC50 [1] | pIC50 [2] | Activity (Bos taurus [3]) [%] | pIC50 [6] | Activity (Bos taurus [8]) [%] | pIC50 (MCF7 [9]) | pIC50 [10] | pIC50 (A549 [11]) | pIC50 (M059J [12]) | pIC50 [13] | other results
CCCCCCCC#CC[C@@H](O)[C@H]1CC[C@H]([C@H]2CC[C@H]([C@H](O)CC#CCCCCCCC)O2)O1 | 7.32 | 7.52 | 18 | 5.70 | 12 | 5.12 | 5.28 | 4.88 | < 4.68 | 4.69 | Activity (M059J [4]): Active; Activity (A549 [5]): Active; Activity [7]: Active; Activity (3LL): Active; Activity (ATCC CRL2365): Active; Activity (MCF7 [14]): Active; Activity (MCF7 [15]): 1080 µM
CCCCCCCCCC[C@@H](O)[C@H]1CC[C@H]([C@H]2CC[C@H]([C@H](O)CCCCCCCCCC)O2)O1 [dleta-lac-Acetogenin] | 4.98 | 7.91 | – | < 4.70 | – | < 4.70 | 6.00 | < 4.70 | < 4.70 | < 4.70 | Activity (MCF7 [16]): 616 µM
CCCCc1ccc(OCCC#CC[C@@H](O)[C@H]2CC[C@H]([C@H]3CC[C@H]([C@H](O)CC#CCCOc4ccc(CCCC)cc4)O3)O2)cc1 | 5.77 | 7.41 | 25 | < 4.80 | 18 | < 4.80 | 6.32 | < 4.80 | < 4.80 | 4.84 | Activity (MCF7 [17]): 1280 µM
CCCCc1ccc(OCCCCC[C@@H](O)[C@H]2CC[C@H]([C@H]3CC[C@H]([C@H](O)CCCCCOc4ccc(CCCC)cc4)O3)O2)cc1 | < 4.82 | 7.71 | – | < 4.80 | – | < 4.80 | 6.19 | < 4.80 | < 4.80 | < 4.80 | Activity (MCF7 [18]): 572 µM
CCCCCC[C@H]1C(=O)O[C@H](C)[C@H](NC(=O)c2cccc(NC=O)c2O)C(=O)O[C@@H](C)[C@@H]1OC(=O)CC(C)C [ANTIMYCIN A] | – | – | – | – | – | – | – | – | – | – | Activity (MCF7 [19]): 1520 µM
